What all share (assay type): functional
Test [1] has as its system Mus musculus. Nature of the test: Inhibitory activity against carrageenan induced paw edema in mice. Also noted: concentration or dose not given beside the values.
Test [2] has as its system Mus musculus. Nature of the test: Intestinal ulcerogenic activity at a dose of 100 mg/kg: group of 8 mice were considered for the test. A digest of the protocol: (§1)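 Fed animals were gavaged with compound on 3 consecutive days and killed 24 h after the last dose. Intestines were examined for ulcers. Read-out: ulcer incidence per group of 8 and lesion length (mm/mouse ± SE).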

For test [3], the system named is Mus musculus. Nature of the test: Gastric ulcerogenic activity at a dose of 300 mg/kg. Summed up: (§2)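 Mice fasted 24 h with water available. Compound in methyl cellulose vehicle given by oral gavage at 0.5 mL/100 g body weight. Animals were killed after 4 h and stomachs examined for lesions under a dissecting microscope. Read-out: ulcer incidence per group of 8 and lesion length (mm/mouse ± SE).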

For test [4], the system named is Mus musculus. Nature of the test: The compound was evaluated for inhibition of edema induced by serotonin at 250 ug/mL. A digest of the protocol: (§3)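 Female albino mice (22 ± 2 g, local breed), six per group, housed in eights with free food and water, acclimatised at least 2 days. Compound given orally at 100 mg/kg; 60 min later 0.01 mL of the phlogistic agent (histamine or serotonin) injected subcutaneously into the right hind paw plantar surface. Paw edema measured with a dial thickness gauge; effect expressed as percent inhibition.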

The species entered for test [5] is Mus musculus. Nature of the test: Analgesic activity in mice. More on the design: concentration or dose not given beside the values. Summed up:
(§4)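 Female albino mice (22 ± 2 g, local breed), groups of eight, dosed orally at 100 mg/kg as a suspension in 5% gum arabic syrup. After 1 h, 3% acetic acid was given ip at 300 mg/kg. Stretches were counted over 10 min, starting 5 min after injection. Percent activity = |n − n'|/n × 100 against syrup-only controls (n = 6).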

The test system of test [6] is Mus musculus. Nature of the test: Intestinal ulcerogenic activity at a dose of 30 mg/kg. A digest of the protocol: as §1
In test [7] the test system is Mus musculus. Nature of the test: Gastric ulcerogenic activity at a dose of 100 mg/kg:group of 8 mouse considered for the test. Summed up: as §2
Test [8] concerns Mus musculus. Nature of the test: Intestinal ulcerogenic activity at a dose of 300 mg/kg. Summed up:
as §1

The test system of test [9] is Mus musculus. Nature of the test: Gastric ulcerogenic activity at a dose of 30 mg/kg:group of 8 mouse considered for the test. A digest of the protocol:
as §2

Test [10] concerns Mus musculus. Nature of the test: Gastric ulcerogenic activity at a dose of 30 mg/kg. A digest of the protocol: as §2
The test system of test [11] is Mus musculus. Nature of the test: Intestinal ulcerogenic activity at a dose of 300 mg/kg: group of 8 mice were considered for the test. A digest of the protocol:
as §1

Test [12] concerns Mus musculus. Nature of the test: The compound was evaluated for inhibition of edema induced by PGE at […]. A digest of the protocol:
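Mice, six per group, dosed orally at 100 mg/kg. After 60 min, PGE2 (20 μg/0.01 mL) was injected subcutaneously into the right hind paw plantar surface. Edema was measured with a dial thickness gauge and the effect expressed as percent inhibition.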

The test system of test [13] is Mus musculus. Nature of the test: The compound was evaluated for inhibition of edema induced by arachidonic acid at 1 mg/mL. A digest of the protocol:
(§5)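 Mice, six per group, dosed orally at 100 mg/kg. After 60 min, 0.01 mL of phlogistic agent (arachidonic acid or bradykinin) was injected subcutaneously into the right hind paw plantar surface. Edema was measured by dial thickness gauge and the effect expressed as percent inhibition.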

For test [14], the system named is Mus musculus. Nature of the test: The compound was evaluated for inhibition of edema induced by histamine at 10 mg/mL. A digest of the protocol:
as §3

The test system of test [15] is Mus musculus. Nature of the test: Intestinal ulcerogenic activity at a dose of 30 mg/kg: group of 8 mice were considered for the test. A digest of the protocol: as §1
Test [16] has as its system Mus musculus. Nature of the test: The compound was evaluated for inhibition of edema induced by bradykinin at 100 ug/mL. Summed up:
as §5

For test [17], the system named is Mus musculus. Nature of the test: Intestinal ulcerogenic activity at a dose of 100 mg/kg. Summed up: as §1
For test [18], the system named is Mus musculus. Nature of the test: Gastric ulcerogenic activity at a dose of 100 mg/kg. A digest of the protocol: as §2
The subject of test [19] is Mus musculus. Nature of the test: Gastric ulcerogenic activity at a dose of 300 mg/kg:group of 8 mouse considered for the test. A digest of the protocol: as §2
Test [20] has as its system Mus musculus. Nature of the test: Antiinflammatory activity against CPE in mice following peroral administration of 30 mg/kg. To be noted: route oral. Summed up: (§6)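 Female albino mice (22 ± 2 g), six per group, dosed orally. After 60 min, 0.01 mL of 2% carrageenan was injected subcutaneously into the right hind paw plantar surface. Edema was read with a dial thickness gauge 3 h later. ED50 was given in mg/kg po with 95% confidence limits.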

In test [21] the test system is Mus musculus. Nature of the test: Intestinal ulcerogenic activity at a dose of 50 mg/kg: 8 mice were considered for the test. Summed up: as §1
The subject of test [22] is Mus musculus. Nature of the test: Antiinflammatory activity against CPE in mice following peroral administration of 20 mg/kg. The settings on record: route oral. A digest of the protocol: as §6
Test [23] has as its system Mus musculus. Nature of the test: Intestinal ulcerogenic activity at a dose of 20 mg/kg. Summed up:
as §1

The subject of test [24] is Mus musculus. Nature of the test: Gastric ulcerogenic activity at a dose of 50 mg/kg. A digest of the protocol:
as §2

The subject of test [25] is Mus musculus. Nature of the test: Gastric ulcerogenic activity at a dose of 100 mg/kg: 8 mice were considered for the test. Summed up:
as §2

For test [26], the system named is Mus musculus. Nature of the test: Gastric ulcerogenic activity at a dose of 20 mg/kg. A digest of the protocol:
as §2

Test [27] deals with Mus musculus. Nature of the test: Intestinal ulcerogenic activity at a dose of 20 mg/kg: 8 mice were considered for the test. A digest of the protocol:
as §1

Test [28] deals with Mus musculus. Nature of the test: Gastric ulcerogenic activity at a dose of 50 mg/kg: 8 mice were considered for the test. A digest of the protocol: as §2
The subject of test [29] is Mus musculus. Nature of the test: Gastric ulcerogenic activity at a dose of 20 mg/kg: 8 mice were considered for the test. A digest of the protocol:
as §2

The subject of test [30] is Mus musculus. Nature of the test: Intestinal ulcerogenic activity at a dose of 100 mg/kg: 8 mice were considered for the test. A digest of the protocol: as §1
The test system of test [31] is Mus musculus. Nature of the test: Intestinal ulcerogenic activity at a dose of 50 mg/kg. Summed up: as §1
The subject of test [32] is Mus musculus. Nature of the test: Gastric ulcerogenic activity at a dose of 300 mg/kg: group of 8 mice were considered for the test. Summed up: as §2
Test [33] deals with Mus musculus. Nature of the test: Gastric ulcerogenic activity at a dose of 100 mg/kg: group of 8 mice were considered for the test. Summed up: as §2
Test [34] has as its system Mus musculus. Nature of the test: Gastric ulcerogenic activity at a dose of 30 mg/kg: group of 8 mice were considered for the test. A digest of the protocol: as §2
For test [35], the species on record is Mus musculus. Nature of the test: Analgesic activity in mice. Summed up:
as §4

Test [36] concerns Mus musculus. Nature of the test: Intestinal ulcerogenic activity at a dose of 10 mg/kg. Summed up: as §1
In test [37] the test system is Mus musculus. Nature of the test: Gastric ulcerogenic activity at a dose of 10 mg/kg: 8 mice were considered for the test. A digest of the protocol: as §2
For test [38], the system named is Mus musculus. Nature of the test: The compound was evaluated for inhibition of edema induced by serotonin at 250 micro g/mL. Summed up:
as §3

Test [39] concerns Mus musculus. Nature of the test: Gastric ulcerogenic activity at a dose of 10 mg/kg. Summed up: as §2
Test [40] relates to Mus musculus. Nature of the test: Intestinal ulcerogenic activity at a dose of 10 mg/kg; 8 mice were considered for the test. Summed up: as §1
The subject of test [41] is Mus musculus. Nature of the test: Antiinflammatory activity against CPE in mice following peroral administration of 10 mg/kg. The settings on record: route oral. Summed up:
as §6

The test system of test [42] is Mus musculus. Nature of the test: The compound was evaluated for inhibition of edema induced by bradykinin at 100 micro g/mL. A digest of the protocol:
as §5

The subject of test [43] is Mus musculus. Nature of the test: Inhibitory activity against carrageenan induced mouse paw edema in mice.

Molecules are shown by their SMILES.

Regarding `O=C(c1ccc2c(c1)oc(=O)n2CCc1ccccn1)c1ccccc1Cl`, the Inhibition in the test with Mus musculus [1] amounted to 37.1%; in the test with Mus musculus [4], 18.2%; in the test with Mus musculus [12] it was 53%; with Mus musculus [13], 46%; in the test on Mus musculus [14], 5%; with Mus musculus [16], 6.4%. Moreover, the Ulcer incidence in the test with Mus musculus [2] is listed as 0 number/group; with Mus musculus [7], 0 number/group; in the test on Mus musculus [9] it was 0 number/group; in the test on Mus musculus [11] it was 0 number/group; in the test with Mus musculus [15], 0 number/group; in the test on Mus musculus [19] it was 2 number/group. Besides, the Lesion length with Mus musculus [3] amounted to 0.4 mm mice-1; in the test on Mus musculus [6], 0 mm mice-1; in the test on Mus musculus [8] it was 0.2 mm mice-1; in the test with Mus musculus [10] it was 0 mm mice-1; in the test on Mus musculus [17], 0 mm mice-1; in the test with Mus musculus [18], 0 mm mice-1. In addition, the Analgesic activity in the test listed under Mus musculus [5] was 91.74%. The molecule also had an ED50 with Mus musculus [20] of 25.5 mg/kg.
Consider `O=c1oc2ccc(Cl)cc2n1CCc1ccncc1`, for which the Ulcer incidence with Mus musculus [21] is 0 number/group; with Mus musculus [25], 1 number/group; in the test on Mus musculus [27] it was 0 number/group; in the test on Mus musculus [28], 0 number/group; in the test with Mus musculus [29] it was 0 number/group; in the test on Mus musculus [30], 0 number/group. Also, the Inhibition in the test on Mus musculus [1] is on record as 68.5%; in the test on Mus musculus [4] it was 13.1%; in the test on Mus musculus [12] it was 68%; in the test on Mus musculus [13], 51.2%; in the test on Mus musculus [14] it was 11%; in the test on Mus musculus [16], 9%. Besides, in the test with Mus musculus [22], the ED50 is 18.2 mg/kg. Besides, in the test filed under Mus musculus [5], the Analgesic activity came out at 100%. For the same molecule, the Lesion length in the test with Mus musculus [23] is 0 mm mice-1; in the test with Mus musculus [24], 0 mm mice-1; with Mus musculus [26], 0 mm mice-1; in the test with Mus musculus [17], 0.15 mm mice-1; in the test with Mus musculus [31], 0 mm mice-1; in the test on Mus musculus [18], 0.4 mm mice-1.
On to `O=C(c1ccccc1Cl)c1cc2oc(=O)n(CCc3ccncc3)c2cc1Cl`, for which the Inhibition in the test on Mus musculus [1] came out at 49.6%; in the test with Mus musculus [4], 8.4%; in the test on Mus musculus [12] it was 55%; in the test on Mus musculus [13], 43%; in the test on Mus musculus [14], 9.3%; with Mus musculus [16], 12%. In addition, the Ulcer incidence in the test with Mus musculus [2] was found to be 0 number/group; with Mus musculus [11], 0 number/group; in the test with Mus musculus [32], 1 number/group; in the test with Mus musculus [33], 0 number/group; in the test with Mus musculus [34] it was 0 number/group; with Mus musculus [15], 0 number/group. Besides, the Lesion length with Mus musculus [3] came to 0.4 mm mice-1; in the test on Mus musculus [6], 0 mm mice-1; in the test on Mus musculus [8] it was 0.4 mm mice-1; in the test on Mus musculus [10] it was 0 mm mice-1; in the test on Mus musculus [17], 0 mm mice-1; in the test with Mus musculus [18], 0 mm mice-1. In the test filed under Mus musculus [5], the Analgesic activity amounted to 92.61%. Also, it took a dose of 30 mg/kg to reach the 50% effect level in the test with Mus musculus [20] (ED50).
`CC(=O)Oc1ccccc1C(=O)O` [ASPIRIN] showed an Analgesic activity in the test filed under Mus musculus [35] of 58.26%.
With `COc1ccc2c(c1)c(CC(=O)O)c(C)n2C(=O)c1ccc(Cl)cc1` [INDOMETHACIN], the results for the Lesion length with Mus musculus [36] and in the test with Mus musculus [39] were 0.4 mm mice-1 and 0.6 mm mice-1, respectively. For the same molecule, the Ulcer incidence is listed as 7 number/group in the test on Mus musculus [37] and 8 number/group in the test on Mus musculus [40]. The Inhibition is reported as 10.3% in the test on Mus musculus [38]; 37% in the test on Mus musculus [13]; 14.7% with Mus musculus [14]; 13.4% in the test with Mus musculus [42]; 21.1% in the test on Mus musculus [43]. Also, in the test with Mus musculus [41], the ED50 came out at 7.5 mg/kg.

The values are drawn from ChEMBL document CHEMBL1125427, “Synthesis of 3-(2-pyridylethyl)benzoxazolinone derivatives: potent analgesic and antiinflammatory compounds inhibiting prostaglandin E2” (1992).
